Laboratory results published in ChEMBL document CHEMBL1129452, “Phenethylthiazolylthiourea (PETT) compounds as a new class of HIV-1 reverse transcriptase inhibitors. 2. Synthesis and further structure-activity relationship studies of PETT analogs” (J Med Chem, 1996).
pEC50, pIC50: −log10 of the molar value.

Assays:
MT4 [1] = test: Inhibition of mutant type (Cys181) HIV-1 (IIIB) replication in MT-4 cells; assay type: functional; settings: Homo sapiens, read-out: ED50 (the source's name)
Summary of the method: (§1)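 MT-4 cells (human T cell line) in RPMI 1640 with 10% fetal calf serum, penicillin and streptomycin, seeded at 2 × 10⁴ cells/well. Infected with 10-20 TCID₅₀ of mutant HIV-1 IIIB per well, with the compound added at different concentrations. Incubated at 37 °C in CO₂. Cell viability read by XTT dye at day 5 or 6. Activity taken as the reduction in viral cytopathic effect, given as ED₅₀. Mutants were raised by passage in stepwise increasing concentrations of non-nucleoside RT inhibitors.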

[2] = biological target: T1, Human immunodeficiency virus type 1 reverse transcriptase (Human immunodeficiency virus 1, UniProt Q72547); test: Tested for the inhibition of mutant type (Cys181) HIV-1 (IIIB) RT
[3] = biological target: T1, Human immunodeficiency virus type 1 reverse transcriptase; test: Tested for the inhibition of mutant type (Ile100) HIV-1 (IIIB) RT
MT4 [4] = test: Inhibition of mutant type (Ile100) HIV-1 (IIIB) replication in MT-4 cells; assay type: functional; settings: Homo sapiens, read-out: ED50 (the source's name); summary of the method: as §1
MT4 [5] = test: Tested for the inhibition of wild type HIV-1 (IIIB) replication in MT-4 cells; assay type: functional; settings: Homo sapiens, read-out: ED50 (the source's name)
Summary of the method: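 MT-4 human T cells in RPMI 1640 with 10% fetal calf serum, penicillin and streptomycin, seeded at 2 × 10⁴ cells/well and infected with 10-20 TCID₅₀ HIV-1 IIIB per well. Compounds were added over a concentration range and cultures kept at 37 °C in CO₂. Viability was read by XTT at day 5 or 6, and activity was taken as reduction of viral cytopathic effect.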

MT4 [6] = test: Inhibition of HIV-1(IIIB) variants (Ile100/Asn103) in HIV-1 MT-4 cells; assay type: functional; settings: Homo sapiens, read-out: ED50 (the source's name); summary of the method: as §1
[7] = biological target: T1, Human immunodeficiency virus type 1 reverse transcriptase; test: Tested for the inhibition of wild type HIV-1 (IIIB) RT
MT4 [8] = test: Inhibition of HIV-1(IIIB) variants (Ile100/Cys181 in HIV-1 MT-4 cells; assay type: functional; settings: Homo sapiens, read-out: ED50 (the source's name); summary of the method: as §1
MT4 [9] = test: Inhibition of HIV-1(IIIB) variants (Ile100/Cys181) in HIV-1 MT-4 cells; assay type: functional; settings: Homo sapiens, read-out: ED50 (the source's name); summary of the method: as §1
MT4 [10] = test: Inhibition of HIV-1(IIIB) variants (Ile100/Cys 181) in HIV-1 MT-4 cells; assay type: functional; settings: Homo sapiens, read-out: ED50 (the source's name); summary of the method: as §1

| SMILES | pEC50 (MT4 [1]) | pIC50 [2] | pIC50 [3] | pEC50 (MT4 [4]) | pEC50 (MT4 [5]) | pEC50 (MT4 [6]) | pIC50 [7] | pEC50 (MT4 [8]) | pEC50 (MT4 [9]) | pEC50 (MT4 [10]) |
| --- | --- | --- | --- | --- | --- | --- | --- | --- | --- | --- |
| CN(C)c1ccc(CC/N=C(\S)Nc2ccc(Br)cn2)c(F)c1C#N | 7.70 | 6.96 | 6.68 | 6.82 | 7.89 | 5.26 | 8.10 | 5.12 |  |  |
| CCOc1ccc(OC)c(CCNC(=S)Nc2ccc(Cl)cn2)c1F | 8.05 | 7.47 | 6.80 | 7.05 | 8.30 | < 5.00 | 8.30 |  | < 5.00 |  |
| COc1ccc(F)c(F)c1CCNC(=S)Nc1ccc(Br)cn1 | 7.40 | 8.40 | 7.30 | 6.22 | 8.15 | < 5.00 | 8.52 | < 5.00 |  |  |
| CCOc1ccc(F)c(CC/N=C(\S)Nc2ccc(Br)cn2)c1C#N | 8.30 | 6.68 | 6.85 | 7.40 | 8.40 | < 5.00 | 8.70 |  | 5.52 |  |
| CCOc1ccc(Cl)c(CC/N=C(\S)Nc2ccc(Br)cn2)c1F | 7.30 | 8.05 | 7.05 | 6.05 | 7.74 | < 5.00 | 8.70 |  | < 5.00 |  |
| N#Cc1ccc(F)c(CC/N=C(\S)Nc2ccc(Cl)cn2)c1F | 7.30 | 7.05 | 6.40 | 6.10 | 8.22 | < 5.00 | 8.05 |  |  | < 5.00 |
| O=C1c2ccccc2C(=O)N1CCNC(=S)Nc1ccc(Cl)cn1 | 7.40 | 6.89 | 6.55 | 6.70 | 8.30 | < 5.00 | 9.00 | 4.82 |  |  |
| COc1ccc(OC)c(CCNC(=S)Nc2ccc(Cl)cn2)c1F | 8.52 | 7.27 | 7.10 | 8.05 | 8.70 | 6.00 | 9.00 |  | 6.00 |  |
